How the values were obtained:
[1] = test system: MS2 coat protein; assay: apparent Kd, MS2 coat protein; higher = weaker binding; RNA-MaP array; theophylline 2 mM where present
Summary of the method: (§1)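 Two titrations, one without ligand and one with constant ligand, were run with SNAP-549-labelled MS2 coat protein from 0.7 or 1.5 nM, doubling to 3 µM. The targets were designs transcribed by stalled E. coli RNA polymerase on Illumina sequencing-chip clusters, in 100 mM Tris-HCl pH 7.5, 80 mM KCl, 4 mM MgCl2, BSA, DTT, yeast tRNA and Tween-20. The apparent Kd is the median of filtered per-cluster binding-curve fits, with green signal normalised to red-channel RNA signal and control-cluster median Fmax.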

[2] = test system: MS2 coat protein; assay: apparent Kd, MS2 coat protein; higher = weaker binding; RNA-MaP array; tryptophan 2.4 mM where present
Summary of the method: as §1

[3] = designed as: OFF switch for theophylline, no ligand
[4] = ligand present: theophylline, designed as: OFF switch for theophylline
[5] = designed as: ON switch for theophylline, no ligand
[6] = ligand present: theophylline, designed as: ON switch for theophylline
[7] = designed as: OFF switch for tryptophan, no ligand
[8] = ligand present: tryptophan, designed as: OFF switch for tryptophan
[9] = designed as: ON switch for tryptophan, no ligand
[10] = ligand present: tryptophan, designed as: ON switch for tryptophan

AAAACACAUGAGGAUCACCCAUGUCGUGAUACCAGUCAACAUGAGGACCCUUGGCAGCAUAAAAUGGGUAACAUGAGGAUAACCC
apparent Kd [1, 3]: 89.6 nM
apparent Kd [1, 4]: 146 nM

AAACAUGAGGAUCACCCAUGUUCAAUAGAUACCAGUGAUACGGUGCACCCUUGGCAGCUGUUGCUGAGUGAUGGUUCCCUCGGUA
apparent Kd [1, 5]: 29 nM
apparent Kd [1, 6]: 37.3 nM

AAAUAAAUCACAUGAGGAUCACCCAUGGAUACCAGGCCUGGAAACAGCCCUUGGCAGCCACAUGAGGAUCACCCAUGUGCUAAAU
apparent Kd [1, 3]: 190 nM
apparent Kd [1, 4]: 198 nM

AAUAUAAGUGUAAUUUUAUGUAUCUCUGAUACCAGACCCUCAUGUGUCCCUUGGCAGCAGUAACAUGAGGAUCACCCAUGUAAAA
apparent Kd [1, 5]: 65.4 nM
apparent Kd [1, 6]: 310 nM

AAUUGGGUUGGUGAGGUGGUUGGAGGCGAUACCAGCGUGGAAACACGCCCUUGGCAGCGCCAGGACAUGAGGAUCACCCAUGUUC
apparent Kd [1, 3]: 22.7 nM
apparent Kd [1, 4]: 35.2 nM

ACAUGAAGAACAGCGGUGGGCGCGCUCGAUACCAGUACUUUAAAAUACCCUUGGCAGCGACAUGAGGAUCACCCAUGUGAGAUGA
apparent Kd [1, 3]: 15.3 nM
apparent Kd [1, 4]: 28.6 nM

ACAUGAAGAACAGCGGUGGGCGCGCUCGAUACCAGUACUUUGAUUUACCCUUGGCAGCGACAUGAGGAUCACCCAUGUGAGAUGA
apparent Kd [1, 3]: 18 nM
apparent Kd [1, 4]: 27.6 nM

ACAUGAGGAUCACCCAUGUGCCGAGUUGAUACCAGACCCGCACUAGUCCCUUGGCAGCAACUACGUGUGGGACACCCAUGUUAAG
apparent Kd [1, 3]: 54.4 nM
apparent Kd [1, 4]: 71.3 nM

ACAUGAGGAUCACCCAUGUUCCUCAUUGAUACCAGUGAAAGAAGACGCCCUUGGCAGCGAGAAGAAGAAGAAGAAGUUUUUUUUU
apparent Kd [1, 3]: 606 nM
apparent Kd [1, 4]: 1340 nM

ACCUACACGGAAACGUGUAGAAGUAAUGAUACCAGCAUGGAAACAUGCCCUUGGCAGCGUUACAUGAGGAUCACCCAUGUAUGUU
apparent Kd [1, 3]: 14.8 nM
apparent Kd [1, 4]: 32.4 nM

ACGACAUGAGGAUCACCCAUGUAAGGUGAUACCAGACGAAGUAAUGUCCCUUGGCAGCACAAGCAUAGUUGCGAUUAUUGUACGA
apparent Kd [1, 5]: 438 nM
apparent Kd [1, 6]: 158 nM

ACGACGCAUAGUGAUACCAGCACAACAUGAGGAUCACCCAUGUCACUUAUGUAGUAAUAAUGCCCUUGGCAGCACUAUGCGUCAG
apparent Kd [1, 5]: 55.2 nM
apparent Kd [1, 6]: 65.6 nM

ACGCUGAUUGAUUACAAUCAGCGAAAAGAUACCAGUGGGUAAUCCCACCCUUGGCAGCUUAAACAUGAGGAUCACCCAUGUGGUA
apparent Kd [1, 5]: 74.5 nM
apparent Kd [1, 6]: 123 nM

AGACAUGAGGAUCACCCAUGUAGCACGGAUACCAGAUCCAGAUGUAUCCCUUGGCAGCUGUGGUACAGCGUUGCAACGCUCCUAG
apparent Kd [1, 3]: 20.7 nM
apparent Kd [1, 4]: 28.1 nM

AGACAUGAGGAUCACCCAUGUAGUACGGAUACCAGAUCCAGAUGUAUCCCUUGGCAGCUGUGGUACAGCGUUACAUCGCUCCUAG
apparent Kd [1, 3]: 15.1 nM
apparent Kd [1, 4]: 19.4 nM

AGACAUGAGGAUCACCCAUGUAGUAUGGAUACCAGAUCCAGAUUUAUCCCUUGGCAGCUGUGGUACAGCGUUGGAUCGCUCCUAG
apparent Kd [1, 3]: 26.5 nM

AGCACACAUCCUGAUACCAGAGACAUGAGGAUCACCCAUGUCCGAUCGUCCUGCCUCAGACUCCCUUGGCAGCAGGAUGUGUGCU
apparent Kd [1, 3]: 13.1 nM
apparent Kd [1, 4]: 32.4 nM

AGCAGUACAACAGAUACCAGACUUUUCAUGCCUUUAAUUACAUGAGGAUCACCCAUGUUUGUCCCUUGGCAGCUGUUGUACUGCA
apparent Kd [1, 3]: 41.9 nM
apparent Kd [1, 4]: 111 nM

AGCGACAUGCGUGAUACCAGCUACAUGAGGAUCACCCAUGUAAGUAGGAAACUACUGUGUAGCCCUUGGCAGCACAGUGCAUGUC
apparent Kd [1, 3]: 9.48 nM
apparent Kd [1, 4]: 26.6 nM

AGUACUCGAACGGAUACCAGCCGGACAUGAGGAUCACCCAUGUCCUACCUAUGUUCGGUUGGCCCUUGGCAGCCGUUCGUGUACA
apparent Kd [1, 5]: 215 nM
apparent Kd [1, 6]: 51 nM

AGUCUAUGGAGAGAUACCAGUGAGAGCCAUAGACAUGAGGAUCACCCAUGUGACAUGGAUCACCCUUGGCAGCUCAACGAGCUCU
apparent Kd [1, 5]: 126 nM
apparent Kd [1, 6]: 20.2 nM

AGUGUUGUAACUGAUACCAGACCUUUGCUUAUACAUGAGGAUCACCCAUGUAAAAUGGCGGUCCCUUGGCAGCAGAGAAGACGCA
apparent Kd [1, 5]: 40.1 nM
apparent Kd [1, 6]: 12.2 nM

AUAACAUGAGGAUCACCCAUGUAGAGUGAUACCAGACUAUGUAAUGUCCCUUGGCAGCACAAGUAAAGUUAUAAAUAAUGAUAGA
apparent Kd [1, 5]: 157 nM
apparent Kd [1, 6]: 27.2 nM

AUCUGUAUGUUUUCGUGUUUUAUUACAGAUACCAGACUAUACGUUGUCCCUUGGCAGCUGGAUGACAUGAGGAUCACCCAUGUUG
apparent Kd [1, 3]: 33.5 nM
apparent Kd [1, 4]: 36.6 nM

AUGUCAUUGGUGUAGCUGUGAAGUGGCGAUACCAGCGUGGAAACACGCCCUUGGCAGCGCCAAAACAUGAGGAUCACCCAUGUUA
apparent Kd [1, 3]: 22.3 nM
apparent Kd [1, 4]: 156 nM

AUGUCGUUGAAUAUAGCGGCUUGGAGUGAUACCAGUAUGAUCCAAUACCCUUGGCAGCAUAACAUGAGGAUCACCCAUGUUCCAG
apparent Kd [1, 5]: 21.3 nM
apparent Kd [1, 6]: 31.6 nM

AUUAAUAGUUGUGAUACCAGACGAACAUGAGGAUCACCCAUGUAACUUAAGAGUGUUGAUGUCCCUUGGCAGCACUGUUUAGUUA
apparent Kd [1, 5]: 108 nM
apparent Kd [1, 6]: 87.8 nM

AUUCCAUUGGUGCAGUUGUUAAAUGGCGAUACCAGCGUGGAAACACGCCCUUGGCAGCGCCAAAACAUGAGGAUCACCCAUGUUA
apparent Kd [1, 3]: 61 nM
apparent Kd [1, 4]: 120 nM

CAUACUUUAGUAUGUUAUGUGGACAGUGAUACCAGAUACGAAAGUAUCCCUUGGCAGCACAACAUGAGGAUCACCCAUGUAAUUU
apparent Kd [1, 5]: 26.1 nM
apparent Kd [1, 6]: 15.6 nM

CCGCCCACGAAUGAUACCAGCUAAAAUCAUGUACCAGACACAUGAGGAUCACCCAUGUAAAGCCCUUGGCAGCGUACGCCACCCG
apparent Kd [1, 3]: 23.5 nM
apparent Kd [1, 4]: 26.4 nM

CCUAUGACAUGAGGAUCACCCAUGUUGGAUACCAGCGCAUGAGGACGCCCUUGGCAGCCAAUGAACAUGAGGAUACAUGAGGAUC
apparent Kd [1, 5]: 44.5 nM
apparent Kd [1, 6]: 185 nM

CGAAUACUGAGUGAUACCAGUGAAAGAUAACUGUAUACACAUGAGGAUCACCCAUGUACACACCCUUGGCAGCACACUAGAUCGA
apparent Kd [1, 5]: 33.3 nM
apparent Kd [1, 6]: 17.4 nM

CGAGUUCGCUGAUGGGCUACGUCAGGUGAUACCAGCCACUCCCGCGGCCCUUGGCAGCACAUGAGGAUCACCCAUGUAGAGCUUG
apparent Kd [1, 3]: 13.6 nM
apparent Kd [1, 4]: 238 nM

CGGUUUGUGAUGGAUACCAGCAGAGAAAAUGUUUAUCCUGACAUGAGGAUCACCCAUGUGUGCCCUUGGCAGCUGUUGUGGGCUG
apparent Kd [1, 3]: 56.2 nM
apparent Kd [1, 4]: 75.3 nM

CGGUUUGUGAUGGAUACCAGCAGAGUGAAUGUUUAUCCUGACAUGAGGAUCACCCAUGUGUGCCCUUGGCAGCUGUUGUGGGCUG
apparent Kd [1, 3]: 63.5 nM
apparent Kd [1, 4]: 89.4 nM

CUAGGAAACUAGUAAGGGUGGUAUAGAGAUACCAGUACAGAAAUGUACCCUUGGCAGCUCACUGCAACAUGAGGAUCACCCAUGU
apparent Kd [1, 3]: 32.3 nM
apparent Kd [1, 4]: 102 nM

CUGCCAUGCAGAGAUACCAGUGAGCUCAAAACAUGAGGAUCACCCAUGUAAAUUGCCGAUCACCCUUGGCAGCUCUGCAUGGCAG
apparent Kd [1, 5]: 9.78 nM
apparent Kd [1, 6]: 7.84 nM

GAACAUGAGGAUCACCCAUGUAAAACAGAUACCAGUGAUAUAAUACACCCUUGGCAGCUGAAGCUGAAUAAUAAUUCCCUCAAGC
apparent Kd [1, 5]: 14.8 nM
apparent Kd [1, 6]: 16.4 nM

GAGCUGAUGUAGAAAUUUUAUUUAUGAGAUACCAGUACAGAAAUGUACCCUUGGCAGCUCAAUUUUACAUGAGGAUCACCCAUGU
apparent Kd [1, 3]: 12.1 nM
apparent Kd [1, 4]: 13.4 nM

GAUACCAUGAUCCUCCUGGUAUCGGCUGAUACCAGCCAGCUGACUGGCCCUUGGCAGCAGCAUACAUGAGGAUCACCCAUGUUAA
apparent Kd [1, 5]: 88.3 nM
apparent Kd [1, 6]: 267 nM

GAUGAAGUAACUGAUACCAGUGUACUGACAUGAGGAUCACCCAUGUUGGGUUUUGUUGUACACCCUUGGCAGCAGAAUCUUUAUC
apparent Kd [1, 3]: 52.3 nM
apparent Kd [1, 4]: 84.9 nM

GCGAUACGUACUGAUACCAGAGACAUGAGGAUCACCCAUGUCCCAUGAUCAUACCUCAGACUCCCUUGGCAGCAGGAUAAGUGAG
apparent Kd [1, 3]: 11.2 nM
apparent Kd [1, 4]: 18.3 nM

GGUGGCGGGACUGAUACCAGCCACCACCGAUAGACCACAUGAGGAUCACCCAUGUUGGGUGGCCCUUGGCAGCAGUCUUGCUGCU
apparent Kd [1, 5]: 542 nM
apparent Kd [1, 6]: 630 nM

GUAAAUGUGACGGAUACCAGCGUGUUGUAGAACAUGAGGAUCACCCAUGUAGUGAUCAUGCGCCCUUGGCAGCUGGUAUGUUUGU
apparent Kd [1, 5]: 474 nM
apparent Kd [1, 6]: 841 nM

UAUAAAAUAACAGAUACCAGCGUGUUAUAAAACAUGAGGAUCACCCAUGUAGUGAUCAAGCGCCCUUGGCAGCUGGUAUUUUAUA
apparent Kd [1, 5]: 101 nM
apparent Kd [1, 6]: 126 nM

UAUAACAUGAGGAUCACCCAUGUAAGUGAUACCAGAUAAAUAAUAGUCCCUUGGCAGCAUAUUGGGAAAGUGUAUAAUAUAUAUU
apparent Kd [1, 5]: 52.2 nM
apparent Kd [1, 6]: 57 nM

UAUCGUCAGACGGCCGCCACUAGAACAUGAGGAUCACCCAUGUACUAGUGGCAUACCUCAUGAACUAGGACCGGGUCUGACGAAU
apparent Kd [2, 7]: 9.33 nM
apparent Kd [2, 8]: 9.25 nM

UAUCGUCAGACGGCCGCCACUAGAACAUGAGGAUCACCCAUGUAGGCGGCCGAUUCCUCAUUAACUAGGACCGGGUCUGACGAAU
apparent Kd [2, 7]: 8.13 nM
apparent Kd [2, 8]: 9.67 nM

UCAGAUGAGGCGGCCGCCACUCGCGGAUAACGAUAGAUUAACAUGAGGAUCACCCAUGUGUCAUGGAGGACCGGGCCCAUGACAU
apparent Kd [2, 9]: 27.9 nM
apparent Kd [2, 10]: 23.7 nM

UGGUACUAGGCGGCCGCCACUGGGAGAUACAUGAGGAUCACCCAUGUUUAAUGCCGAGAGGCAACUAGGACCGGGCCUAGUACAU
apparent Kd [2, 9]: 117 nM
apparent Kd [2, 10]: 26.5 nM

UGUACCAUGUCGGCCGCCACUCAUGAUAAACAUGAGGAUCACCCAUGUAGCGUCAAAGACGCUAUGAGGACCGGGACAUGGUACU
apparent Kd [2, 9]: 35 nM
apparent Kd [2, 10]: 12.2 nM

UUCAGCUAGUCGGCCGCCACUACAUGAGGAUCACCCAUGUAAUCCUAACACUGCUUCGGCAGUGGUAGGACCGGGACUAGCUGAG
apparent Kd [2, 7]: 10.6 nM
apparent Kd [2, 8]: 17.1 nM
